{"source": "paper PMC9924264", "about": "(Journal of Medicinal Chemistry, 2023)", "key": {"BMPR2": {"target": "T1, BMPR2 (Homo sapiens, UniProt Q13873)", "T1 sequence (Q13873 27-1038)": "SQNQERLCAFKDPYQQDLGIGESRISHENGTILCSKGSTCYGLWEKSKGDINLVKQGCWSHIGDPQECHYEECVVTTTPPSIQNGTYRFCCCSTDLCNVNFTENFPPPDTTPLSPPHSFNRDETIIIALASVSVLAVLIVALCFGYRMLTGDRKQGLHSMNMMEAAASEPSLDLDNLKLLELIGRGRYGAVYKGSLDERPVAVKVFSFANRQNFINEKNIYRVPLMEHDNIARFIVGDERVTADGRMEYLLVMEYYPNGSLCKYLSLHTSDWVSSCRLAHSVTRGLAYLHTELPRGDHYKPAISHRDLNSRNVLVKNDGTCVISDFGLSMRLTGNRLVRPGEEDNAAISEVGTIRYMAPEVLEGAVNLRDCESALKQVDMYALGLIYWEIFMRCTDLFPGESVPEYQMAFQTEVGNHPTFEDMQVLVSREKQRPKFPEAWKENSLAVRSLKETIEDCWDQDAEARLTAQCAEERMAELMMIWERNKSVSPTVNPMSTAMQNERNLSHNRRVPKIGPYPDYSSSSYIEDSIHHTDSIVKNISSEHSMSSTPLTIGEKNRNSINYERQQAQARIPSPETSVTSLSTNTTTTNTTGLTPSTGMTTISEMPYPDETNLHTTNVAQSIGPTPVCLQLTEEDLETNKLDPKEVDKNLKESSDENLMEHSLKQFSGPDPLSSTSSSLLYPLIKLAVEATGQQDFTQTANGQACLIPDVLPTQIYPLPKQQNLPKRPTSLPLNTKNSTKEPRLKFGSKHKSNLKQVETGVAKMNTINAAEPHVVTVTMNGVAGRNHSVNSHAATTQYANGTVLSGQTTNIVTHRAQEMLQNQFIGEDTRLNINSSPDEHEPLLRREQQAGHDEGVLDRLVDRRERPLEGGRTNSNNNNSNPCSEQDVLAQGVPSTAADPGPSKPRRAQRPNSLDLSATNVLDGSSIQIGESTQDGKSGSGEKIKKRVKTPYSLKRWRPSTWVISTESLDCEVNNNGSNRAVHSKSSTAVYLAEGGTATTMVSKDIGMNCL", "test": "ThermoFisher SelectScreen LanthaScreen assay", "assay_type": "binding", "conditions": "than CDD-1115"}, "[1]": {"test": "Metabolic stability in mouse liver microsomes", "assay_type": "in vitro ADME", "conditions": "compared with analogue (CDD-1115 for CDD-1281, CDD-1431 for CDD-1653)"}, "BMPR1B (ALK6)": {"target": "BMPR1B (ALK6) (Homo sapiens, UniProt O00238)", "sequence (O00238 14-502)": "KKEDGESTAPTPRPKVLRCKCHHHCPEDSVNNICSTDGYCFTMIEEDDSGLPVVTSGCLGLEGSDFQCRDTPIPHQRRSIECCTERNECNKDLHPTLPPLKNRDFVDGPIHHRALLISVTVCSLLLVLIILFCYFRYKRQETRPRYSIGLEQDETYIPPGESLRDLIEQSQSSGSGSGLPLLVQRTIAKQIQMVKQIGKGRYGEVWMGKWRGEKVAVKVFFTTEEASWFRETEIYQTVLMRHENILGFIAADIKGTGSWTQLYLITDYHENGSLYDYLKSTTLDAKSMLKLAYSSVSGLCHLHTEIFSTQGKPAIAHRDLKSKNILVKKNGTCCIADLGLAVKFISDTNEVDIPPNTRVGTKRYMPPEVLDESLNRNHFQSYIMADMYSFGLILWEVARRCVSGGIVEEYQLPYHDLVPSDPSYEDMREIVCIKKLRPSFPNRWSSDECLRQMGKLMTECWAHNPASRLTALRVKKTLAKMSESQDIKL", "test": "ThermoFisher SelectScreen LanthaScreen assay", "assay_type": "binding", "conditions": "ALK6 vs BMPR2"}, "BMPR1A (ALK3)": {"target": "BMPR1A (ALK3) (Homo sapiens, UniProt P36894)", "sequence (P36894 24-532)": "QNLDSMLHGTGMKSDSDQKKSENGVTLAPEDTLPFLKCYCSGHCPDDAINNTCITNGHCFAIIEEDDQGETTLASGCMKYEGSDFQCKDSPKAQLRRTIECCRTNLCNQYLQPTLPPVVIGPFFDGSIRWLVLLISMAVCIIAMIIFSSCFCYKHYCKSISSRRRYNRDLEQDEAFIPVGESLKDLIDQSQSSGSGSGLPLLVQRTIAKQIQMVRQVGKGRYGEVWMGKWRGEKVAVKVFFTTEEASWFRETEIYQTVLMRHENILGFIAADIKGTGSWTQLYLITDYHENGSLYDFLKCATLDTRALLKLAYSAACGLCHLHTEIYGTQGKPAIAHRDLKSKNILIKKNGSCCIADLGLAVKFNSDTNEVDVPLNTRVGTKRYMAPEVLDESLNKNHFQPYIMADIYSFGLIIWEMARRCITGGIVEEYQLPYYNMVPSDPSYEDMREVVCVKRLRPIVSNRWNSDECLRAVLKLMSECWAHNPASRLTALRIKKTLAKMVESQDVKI", "test": "ThermoFisher SelectScreen LanthaScreen assay", "assay_type": "binding", "conditions": "ALK3 vs BMPR2"}, "[2]": {"system": "pSMAD1/5 in human umbilical vein endothelial cells (HUVECs)", "test": "pSMAD1/5 Western blot, BMP9-stimulated HUVECs", "assay_type": "cell-based", "conditions": "25 μM, 30 min pretreatment, 0.5 ng/mL BMP9 15 min", "in_short": "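HUVECs, about 3 × 10^5 per well, starved overnight in Kaighn's F-12 with 0.5% FBS and 30 μg/mL endothelial cell growth supplement. Pretreated with inhibitors for 30 min, then given 0.5 ng/mL BMP9 for 15 min. Lysed with protease and phosphatase inhibitors. SDS-PAGE immunoblot for pSMAD1/5, SMAD1, SMAD5 and GAPDH, with densitometry. n = 3 biological replicates; one-way ANOVA with Tukey post hoc test.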"}, "TGFBR1 (ALK5)": {"target": "T2, TGFBR1 (ALK5) (Homo sapiens, UniProt P36897)", "T2 sequence (P36897 34-503)": "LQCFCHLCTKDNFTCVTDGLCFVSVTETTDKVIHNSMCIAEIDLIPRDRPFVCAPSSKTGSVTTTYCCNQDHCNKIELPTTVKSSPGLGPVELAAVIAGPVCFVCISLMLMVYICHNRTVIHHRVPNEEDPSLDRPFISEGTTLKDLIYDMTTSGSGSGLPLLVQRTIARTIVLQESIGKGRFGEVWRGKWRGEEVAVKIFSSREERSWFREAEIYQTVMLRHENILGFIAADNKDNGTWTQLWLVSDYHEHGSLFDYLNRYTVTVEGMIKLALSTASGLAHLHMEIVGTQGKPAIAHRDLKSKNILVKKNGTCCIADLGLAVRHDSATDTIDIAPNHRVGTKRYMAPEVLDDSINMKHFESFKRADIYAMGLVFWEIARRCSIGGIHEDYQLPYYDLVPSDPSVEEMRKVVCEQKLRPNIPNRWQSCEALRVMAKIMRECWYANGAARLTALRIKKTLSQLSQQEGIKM", "test": "ThermoFisher SelectScreen LanthaScreen assay", "assay_type": "binding", "conditions": "ALK5 vs BMPR2"}, "[3]": {"test": "Metabolic stability in human liver microsomes", "assay_type": "in vitro ADME", "conditions": "compared with analogue (CDD-1115 for CDD-1281, CDD-1431 for CDD-1653)", "in_short": "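Human liver microsomes (0.5 mg protein/mL) incubated at 37 °C with test compound (2.0 μM) and NADPH cofactor (1.0 mM). Samples taken at 0, 30 and 60 min, in duplicate. […] Half-life was compared with that of the paired structural analogue.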"}}, "data": [{"smiles": "NC(=O)c1cccc(CNC(=O)c2ccc3nc(-c4ccc5cnccc5c4)n(C4CCCC4)c3c2)c1", "note": "[CDD-1281, N-(3-Carbamoylbenzyl)-1-cyclopentyl-2-(isoquinolin-6-yl)-1H-benzo[d]imidazole-6-carboxamide]", "values": [{"measurement": "fold higher potency (IC50)", "setting": "BMPR2", "value": 1.5, "unit": "fold"}, {"measurement": "fold increase of half-life in MLM", "setting": "[1]", "value": 3.5, "unit": "fold"}, {"measurement": "selectivity", "setting": "BMPR1B (ALK6)", "value": ">830", "unit": "×"}, {"measurement": "selectivity", "setting": "BMPR1A (ALK3)", "value": ">830", "unit": "×"}, {"measurement": "phosphorylation of SMAD1/5 (pSMAD1/5)", "setting": "[2]", "value": "significantly decreased"}, {"measurement": "selectivity", "setting": "TGFBR1 (ALK5)", "value": ">830", "unit": "×"}, {"measurement": "fold increase of half-life in HLM", "setting": "[3]", "value": 11.0, "unit": "fold"}]}]}
